Reference: ChEMBL document CHEMBL4033604, “Cytotoxicity and Mechanism of Action of the Marine-Derived Fungal Metabolite Trichodermamide B and Synthetic Analogues” (J Nat Prod, 2017)
Calls of active or inactive are those of the source.

Legend:
[1] = test system: HeLa; assay: Cytotoxicity against human HeLa cells after 48 hrs by SRB assay; format: functional, cell-based
Outline: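 HeLa cells treated over a concentration range for 48 h; survival by sulforhodamine B staining relative to vehicle control; four-parameter nonlinear regression; IC50 and IC85 as concentrations giving 50% or 85% inhibition of cell density; time-zero cell density marks cytotoxicity threshold; mean ± SEM, n = 4 independent experiments in triplicate.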

[2] = test system: HeLa; assay: Induction of double stranded DNA breaks in human HeLa cells assessed as gamma-H2Ax phosphorylation at Ser139 residue at IC50 after 24 hrs by Hoechst 33342 staining-based indirect immunofluorescence microscopic method; format: cell-based
Outline: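 HeLa exposed 24 h to IC50 concentration or 0.6% DMSO; fixed in ice-cold MeOH 5 min, blocked 10% bovine calf serum 20 min, anti-γH2A.X (Ser139) 2 h then Alexa Fluor 594 secondary 1 h at room temperature; nuclei counterstained Hoechst 33342; foci scored by fluorescence microscopy; n = 2 experiments in duplicate.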

[3] = test system: HeLa; assay: Cytotoxicity against human HeLa cells assessed as inhibition of colony formation pretreated for 4 hrs followed by compound washout measured after 10 days by crystal violet staining based assay; format: functional, cell-based
Outline: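 HeLa plated at 150 cells per dish, exposed 4 h to DMSO or IC85 concentration, washed with PBS, regrown in fresh medium 10 days; fixed, stained with 0.5% crystal violet in 10% methanol, colonies counted; n = 3−5 experiments in duplicate; one-way ANOVA.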

[4] = test system: HeLa; assay: Cell cycle arrest in human HeLa cells at IC85 after 4 to 24 hrs by Krishan's reagent staining-based flow cytometric method; format: functional
[5] = test system: HeLa; assay: Induction of apoptosis in human HeLa cells assessed as upregulation of cleaved PARP protein levels at IC85 after 24 hrs by Western blot analysis; format: functional, cell-based
Outline: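 HeLa treated with IC85 concentration or 0.1% DMSO over a 4, 8, 16, 24 h time course; whole-cell lysates (protease inhibitors, 50 mM NaF, 200 μM Na3VO4, 1 mM PMSF), equal protein on 12% Bis-Tris SDS-PAGE, PVDF blot probed for cleaved PARP with GAPDH loading control (1:1000); two independent experiments.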

[6] = Cytotoxicity against mouse lymphoma cells by MTT assay; format: functional, cell-based; details: Lymphoma cell
[7] = test system: CWR22R; assay: Cytotoxicity against human 22Rv1 cells after 24 to 72 hrs by MTT assay; format: functional, cell-based
[8] = test system: LNCaP; assay: Cytotoxicity against human LNCAP cells after 24 to 72 hrs by MTT assay; format: functional, cell-based
[9] = test system: PC-3; assay: Cytotoxicity against human PC3 cells after 24 to 72 hrs by MTT assay; format: functional, cell-based
[10] = test system: HL-60; assay: Cytotoxicity against human HL60 cells; format: functional, cell-based
[11] = test system: A549; assay: Cytotoxicity against human A549 cells; format: functional, cell-based
[12] = test system: P388; assay: Cytotoxicity against mouse P388 cells; format: functional, cell-based
[13] = test system: HeLa; assay: Cell cycle arrest in human HeLa cells assessed as accumulation at G2/M phase at IC85 after 24 hrs by Krishan's reagent staining-based flow cytometric method; format: functional

COc1ccc2cc(NC(=O)C3=NO[C@H]4C=C[C@@H]5O[C@@H]5[C@@]4(O)C3)c(=O)oc2c1OC
IC50 [1]: > 10 µM | IC85 [1]: > 10 µM

CNc1cc2ccc(OC)c(OC)c2oc1=O
IC50 [1]: > 10 µM | IC85 [1]: > 10 µM

COc1ccc2cc(NC(=O)C3=NO[C@H]4C=CC=C[C@@]4(O)C3)c(=O)oc2c1OC
IC50 [1]: > 10 µM | IC85 [1]: > 10 µM

CCOC(=O)C1=NO[C@H]2C=C[C@@H]3O[C@@H]3[C@@]2(O)C1
IC50 [1]: > 10 µM | IC85 [1]: > 10 µM

COc1ccc2cc(N(C)C(=O)C3=NO[C@H]4C=C[C@@H]5O[C@@H]5[C@@]4(O)C3)c(=O)oc2c1OC
IC50 [1]: > 10 µM | IC85 [1]: > 10 µM

CCOC(=O)C1=NO[C@H]2C=CC=C[C@@]2(O)C1
IC50 [1]: > 10 µM | IC85 [1]: > 10 µM

COc1ccc2cc(NC(=O)C3=NO[C@H]4[C@H](O)C=C[C@@H](Cl)[C@@]4(O)C3)c(=O)oc2c1OC [TRICHODERMAMIDE B]
Activity [2]: Active | IC50 [1]: 3.1 µM | IC85 [1]: 18 µM | inhibition [3]: Active

COc1ccc2cc(N(C)C(=O)C3=NO[C@H]4[C@H](O)C=C[C@@H](O)[C@@]4(O)C3)c(=O)oc2c1OC [TRICHODERMAMIDE C]
IC50 [1]: > 10 µM | IC85 [1]: > 10 µM

COc1ccc2cc(N)c(=O)oc2c1OC
IC50 [1]: > 10 µM | IC85 [1]: > 10 µM

CCOC(=O)C1=NO[C@H]2CC(=O)[C@@H]3O[C@@H]3[C@@]2(O)C1 (relative stereo)
Activity [2]: inactive | IC50 [1]: 1.4 µM | IC85 [1]: 3.4 µM | Activity [4]: inactive | Activity [5]: inactive | inhibition [3]: inactive

COc1ccc([C@H]2SS[C@@]34C[C@]5(O)[C@H](Cl)C=C[C@@H](O)[C@@H]5ON3C(=O)[C@@H]2N(C)C4=O)c(O)c1OC
IC50 [6]: 2 µM | IC50 [7]: 0.51 to 5.11 µM | IC50 [8]: 0.51 to 5.11 µM | IC50 [9]: 0.51 to 5.11 µM

COc1ccc2cc(NC(=O)C3=NO[C@H]4CC(=O)[C@@H]5O[C@@H]5[C@@]4(O)C3)c(=O)oc2c1OC
IC50 [1]: > 10 µM | IC85 [1]: > 10 µM

COc1ccc2cc(NC(=O)C3=NO[C@H]4CC(=O)C=C[C@@]4(O)C3)c(=O)oc2c1OC (relative stereo)
Activity [2]: inactive | IC50 [1]: 5.7 µM | IC85 [1]: 12 µM | Activity [4]: inactive | Activity [5]: inactive | inhibition [3]: inactive

COc1ccc2cc(N(C)C(=O)C3=NO[C@H]4[C@@H]5O[C@@H]5C=C[C@@]4(O)C3)c(=O)oc2c1OC
IC50 [1]: > 10 µM | IC85 [1]: > 10 µM

COc1ccc2cc(NC(=O)[C@@]34C[C@]5(O)[C@@H](C=C[C@@H](O)[C@@H]5ON3)S4)c(=O)oc2c1OC
IC50 [10]: 84 µM | IC50 [11]: > 100 µM | IC50 [12]: > 100 µM

COc1ccc2cc(N(C)C(=O)C3=NO[C@H]4C=CC=C[C@@]4(O)C3)c(=O)oc2c1OC
IC50 [1]: > 10 µM | IC85 [1]: > 10 µM

CCOC(=O)C1=NO[C@H]2CC(=O)C=C[C@@]2(O)C1
Activity [2]: inactive | IC50 [1]: 12 µM | IC85 [1]: 32 µM | Activity [13]: Active | inhibition [3]: Active

COc1ccc2cc(NC(=O)C3=NO[C@H]4[C@H](O)C=C[C@@H](O)[C@@]4(O)C3)c(=O)oc2c1OC [TRICHODERMAMIDE A]
IC50 [1]: > 10 µM | IC85 [1]: > 10 µM | IC50 [10]: 89 µM | IC50 [11]: > 100 µM | IC50 [12]: > 100 µM

CCOC(=O)C1=NO[C@H]2[C@@H]3O[C@@H]3C=C[C@@]2(O)C1
Activity [2]: inactive | IC50 [1]: 21 µM | IC85 [1]: 51 µM | Activity [4]: inactive | Activity [5]: inactive | inhibition [3]: inactive
